Screening data as filed in PubChem.
procasp3 activ = activates human procaspase-3; P42574; recombinant procaspase-3 D3A, Ac-DEVD-pNA absorbance 405 nm; activation, % at 8.5 µM; 0.11% of 330,000 active;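 active means activation above the mean of all tested compounds plus 3 SD, cut at about 21% in these data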;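 further: 0% = DMSO alone and 100% = DMSO wells spiked with extra 5 µM PC-3 D3A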
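Technique: 405 nm absorbance of p-nitroaniline, reads at 0 and 120 min; Test system: Procaspase-3 D3A mutant; Incubation: 1 h enzyme-compound preincubation, then 2 h substrate reaction, 25 °C; Repeats: singlicate, each compound tested once; Benchmarks: low control DMSO wells, high control DMSO plus 5 µM PC-3 D3A.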
procasp7 counter = counter-screen: procaspase-7 (human) activation; recombinant procaspase-7, Ac-DEVD-pNA absorbance 405 nm; D23A/D198A/D206A triple mutant, cannot self-cleave; scale: DMSO 0, 5 µM enzyme 100; activation, % at 8.5 µM; 0.093% of 330,000 active;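 active means percent activation above the screen-wide mean plus 3 SD, cut at about 25% in these data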
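Detection: p-Nitroaniline absorbance at 405 nm, read at 0 and 120 min; system: Uncleavable procaspase-7 mutant enzyme; evaluation: % activation from two-timepoint absorbance difference, scaled to controls; times: 1 h enzyme–compound preincubation and 2 h substrate reaction, both 25 °C; buffer or medium: Zinc-free HEPES pH 7.4 with 300 mM NaCl, 0.01% Triton X-100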
CHT block = inhibitors of human choline transporter CHT; CHT-expressing cells, membrane potential dye, choline response; hits give low values; 0.86% of 310,000 active; Q9GZV3; B-score at 10 µM;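 active means B-score over 3 SD under the library average, and starting fluorescence ratio not unusually high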;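 further: choline stimulus applied at its EC90 after an EC20 pre-addition; B-score computed on integrated fluorescence ratio after choline addition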
Target sequence (Q9GZV3 whole entry, looked up): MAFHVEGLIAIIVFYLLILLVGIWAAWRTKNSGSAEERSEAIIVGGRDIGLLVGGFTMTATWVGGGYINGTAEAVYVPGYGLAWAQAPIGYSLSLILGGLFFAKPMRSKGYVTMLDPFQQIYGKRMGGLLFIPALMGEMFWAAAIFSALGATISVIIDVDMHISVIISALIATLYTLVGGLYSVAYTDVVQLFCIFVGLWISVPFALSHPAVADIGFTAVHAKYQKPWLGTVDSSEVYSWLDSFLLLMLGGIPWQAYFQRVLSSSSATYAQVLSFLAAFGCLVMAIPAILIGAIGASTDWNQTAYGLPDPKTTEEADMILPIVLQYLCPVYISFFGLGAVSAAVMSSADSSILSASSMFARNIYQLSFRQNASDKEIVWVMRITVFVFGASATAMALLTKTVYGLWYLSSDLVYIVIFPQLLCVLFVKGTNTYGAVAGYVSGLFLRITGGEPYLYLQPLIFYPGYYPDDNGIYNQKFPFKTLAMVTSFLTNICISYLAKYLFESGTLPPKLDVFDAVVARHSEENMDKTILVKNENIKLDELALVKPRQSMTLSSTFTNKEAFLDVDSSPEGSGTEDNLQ
CHT allo act = allosteric activators of human choline transporter CHT; Q9GZV3; CHT-expressing cells, membrane potential dye, choline EC20; hits give high values; LV-AA mutant CHT in HEK293 cells; B-score at 10 µM; 0.49% of 310,000 active;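 active means initial fluorescence not abnormally high and integrated response B-score, plate-corrected, over 3 SD above library mean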
CHT inh conf = confirmation of human choline transporter CHT inhibitors. shares compounds with CHT block. CHT-expressing cells, choline membrane potential dye; LV-to-AA substituted CHT, HEK293 cells. CHT activity remaining % of control (hits give low values), % at 10 µM. 70% of 2,400 active;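 active means choline transporter activity left, mean of duplicates at 10 µM, below buffer-only control mean minus 3 SD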;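 further: depolarization triggered by choline at its EC90 following an EC20 pre-addition; 0% = hemicholinium-3 full block and 100% = buffer-only control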
HEK293 CHT ctr = activity in parental HEK293 cells lacking CHT. shares compounds with CHT block. membrane potential dye, choline response; active = decrease or increase beyond buffer ±3SD. membrane potential ratio readout (active if shifted either direction beyond buffer ±3SD; no single direction) at 10 µM. 4% of 2,400 active;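 further: parental cells lack the transporter so any hit is non-specific; ratio is peak minus trough fluorescence over baseline after EC90 choline challenge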
* marks the source's active call; other numbers are inactive results; i = inactive; · = no result given. The list is not random: actives were taken first. Their share in the collection is about 1.3%.

SMILES	procasp3 activ	procasp7 counter	CHT block	CHT allo act	CHT inh conf	HEK293 CHT ctr
O=C(Nc1ncc([N+](=O)[O-])s1)C1CC(=O)N(c2ccc(F)cc2)C1 (stereo unspecified)	-2	-3	-6.7*	i	40%*	i
Cc1noc(NS(=O)(=O)c2ccc(NC(=O)c3cnc4scc(C)n4c3=O)cc2)c1C	2	-5	i	i	·	·
Cc1cccc(C(=O)NC(=S)N2CCN(C(=S)NC(=O)c3cccc(C)c3)CC2)c1	5	3	i	i	·	·
O=S(=O)(Nc1nccs1)c1ccc(F)cc1	3	9	i	i	·	·
C=CCOC(=O)c1ccc(-n2cnc(C)n2)nc1	-2	0	i	i	·	·
CC(=O)C[C@H](O)CC(=O)[C@H]1OC(=O)[C@H](C)C/C=C\Cc2ccccc21	12	2	·	·	·	·
C=CCN(Cc1cccc(OC)c1OC)C(=O)Oc1ccccc1	-6	11	·	·	·	·
CN1CCN(Cc2nc3ccccc3c(=O)n2Cc2nc(-c3ccc4ccccc4c3)cs2)CC1	-3	-8	i	i	·	·
CC(=O)c1sc(-c2ccc(F)cc2)cc1NS(=O)(=O)c1ccc(C)cc1	14	7	i	i	·	·
Cc1ncoc1C(=O)Nc1ccc(Oc2ccccc2)cc1	-8	-6	-6*	i	57%*	i
COC(=O)N(NC(=O)C(O)(CCC(C)C)CCC(C)C)c1ccccc1	4	-2	i	i	i	i
O=C(O)CCN1C(=O)CC(N2C(=O)/C(=C/c3ccc(Cl)cc3)SC2=S)C1=O (stereo unspecified)	-20	-20	-6.2*	i	58%*	i
Cc1c(NCc2cc(Cl)ccc2O)c(=O)n(-c2ccccc2)n1C	2	1	i	i	·	·
Cc1ccc(-c2csc(NS(=O)(=O)c3cccc(F)c3)n2)o1	-14	-20	·	·	·	·
Cc1cc(N2CCOCC2)nc(N)n1	4	6	i	i	·	·
CCc1oc(C(=O)O)cc1COC	0	4	-11*	i	i	i
CCOc1ccc(NCCC(O)c2ccc(F)cc2)cc1 (stereo unspecified)	-7	-16	i	i	·	·
O=C1NC(c2ccccc2)=C(c2ccc3ccccc3n2)C(c2ccc(F)cc2)N1 (stereo unspecified)	7	-9	i	i	·	·
Cc1c(Cl)cccc1NCC(=O)NN=C1CCCC1	-3	2	-5.1*	i	48%*	i
CCCCC1C(=O)CC[C@H]2[C@@H]1CC(=O)[C@@H]2C/C=C\CCCC(=O)O (stereo partly specified)	2	-3	-5.5*	i	34%*	i
O=C(N/N=C/c1cccnc1)c1ccc(CN2c3cccc4cccc(c34)S2(=O)=O)cc1	1	8	-5*	i	i	i
Cc1csc(NC(=O)CSc2nc(C(C)C)nc3ccccc23)n1	1	14	-5.9*	i	60%*	i
O=C(O)c1ccccc1-c1ccccc1C(=O)Nc1ccc(-c2nc3cc(Cl)ccc3o2)cc1	-5	3	-7.5*	i	55%*	i
CCN(Cc1ccncc1)C(=O)c1cc(COc2ccc(F)cc2Cl)on1	-2	14	-5.7*	i	49%*	i
Cc1nn(-c2ccccc2)c2[nH]c(=O)cc(C(F)(F)F)c12	1	1	-5.2*	i	37%*	i
SMILES	procasp3 activ	procasp7 counter	CHT block	CHT allo act	CHT inh conf	HEK293 CHT ctr
COC(=O)[C@@]12CCCCN1[C@H](c1ccc(-c3ccc4c(c3)OCO4)cc1)[C@H]1C(=O)N(C)C(=O)[C@H]12	-6	10	·	·	·	·
COC(=O)Nc1sc2c(c1C(=O)NCc1ccco1)CCCC2	-2	-5	i	i	·	·
CN(CC(=O)Nc1ccc(N2CCOCC2)cc1)C(=O)C1CCCC1	0	6	-8.3*	i	i	i
Cc1ccc(C(=O)N2CCN(c3ccccc3)CC2)cc1S(=O)(=O)N1CCCC1	-2	-9	-9.5*	i	55%*	i
N=c1n(Cc2ccc(Cl)cc2)c2ccccc2n1CC(O)COc1ccccc1 (stereo unspecified)	-73	10	-9.2*	i	46%*	i
Cc1cc(O)ccc1NS(=O)(=O)c1ccc2c3c(cccc13)C(=O)N2	0	17	-6.5*	i	57%*	i
COc1ccc(NC(=O)CN(C)C2=NS(=O)(=O)c3ccccc32)cc1Cl	1	7	·	·	·	·
COc1ccc(NC2CCCN(C(=O)c3cc(CC(C)C)nc(N)n3)C2)cc1 (stereo unspecified)	-4	2	i	i	·	·
CN(Cc1cccs1)c1ncnc2sccc12	1	1	-7.4*	i	50%*	i
C=CCOc1ccccc1CNCc1ccc(F)cc1	2	1	-7.5*	i	26%*	-14*
CN1C(=O)C(CC(=O)NCCc2ccccc2)N(NC(=O)c2cccc(F)c2)C1=S (stereo unspecified)	-3	-8	i	i	·	·
CC(C)n1cc(CN2CCC(C(=O)Nc3ccc(Oc4ccccc4F)cc3)CC2)cn1	6	6	i	i	·	·
Cc1ccc(C(=O)N=c2sccn2C)o1	8	4	i	i	·	·
Oc1c(Br)cc(Br)cc1C=NCc1ccccc1	-9	-5	-9.8*	i	42%*	i
Cc1ccc(C2CC2C(=O)NNC(=S)Nc2cccc(Cl)c2)cc1 (stereo unspecified)	5	1	-12*	i	43%*	i
O=C1NC(c2ccccc2)=C(c2ccc3ccccc3n2)C(c2ccncc2)N1 (stereo unspecified)	0	7	-6.3*	i	47%*	i
CCOc1ccc(S(=O)(=O)N(C)CC(=O)N2CCN(CC)CC2)cc1	10	9	i	i	·	·
CCC(C(=O)NCCCN1CC(C)CC(C)C1)n1nc(C)c2sc3ccccc3c2c1=O (stereo unspecified)	3	18	-8.8*	i	16%*	i
O=C(NNC(=S)NC(=O)C12CC3CC(CC(C3)C1)C2)c1ccncc1	-22	-33	-9.6*	i	53%*	i
COc1ccc(CN2C(=NC(=O)C3CC3)SC3CS(=O)(=O)CC32)cc1OC (stereo unspecified)	-10	5	i	i	·	·
CC1CCC(NC(=O)c2nn(C)c3c2CSc2ccccc2-3)CC1 (stereo unspecified)	1	-3	i	i	·	·
CC1CCCCC1NC(=O)C1CCCN(S(=O)(=O)c2ccc(-n3cnnn3)cc2)C1 (stereo unspecified)	-1	7	-9.5*	i	52%*	i
COC(=O)N(NC(=O)C(O)(c1ccccc1)c1ccccc1)c1ccccc1	3	-7	i	i	·	·
